Published values pooled from the literature.
Each line is one published result; the experiments were not run side by side.
Matrix: plasma

SMILES	species	route	dose	notes	Cmax
C[C@@]1(c2cc(NC(=O)c3ccc(C#N)cn3)ccc2F)C=CSC(N)=N1	human	oral	3 mg	single dose	17.2 ng/mL
CC(C)(O)c1ccccc1-c1ccc2[nH]c(/C=C/c3ccc(C(F)(F)F)cc3)nc2c1	male human	oral	50 mg	single dose, fasted, healthy volunteers	160 ng/mL
FC(F)(F)c1ccc(CNc2ccc(Cc3c[nH]c4ncc(Cl)cc34)cn2)cn1	human	oral	600 mg	multiple doses, patients	3660 ng/mL
CC(C)(Sc1ccncc1-c1ccc(C#N)c2ccccc12)C(=O)O	male human	oral	5 mg	single dose, fed, healthy volunteers	45.7 ng/mL
Br.Cc1ccc(Sc2ccccc2N2CCNCC2)c(C)c1	human	oral	5 mg	multiple doses, steady state, healthy volunteers	9 ng/mL
COc1ccc([C@@H]2CN(C(=O)[C@@H](O)CO)C[C@@]2(C)[C@@H](C)O)cc1OC1CN(c2ccc(C)cn2)C1	human	oral	30 mg	single dose, healthy volunteers	669 ng/mL
Cc1nc(Nc2ncc(C(=O)Nc3c(C)cccc3Cl)s2)cc(N2CCN(CCO)CC2)n1	human	oral	65 mg/m²	multiple doses, twice daily, steady state, patients	168 ng/mL
COc1cc(C(=O)NC2CCN(C)CC2)c(F)cc1Nc1ncc(C(F)(F)F)c(Oc2cccc3c2C(=O)N(C)C3)n1	human	oral	300 mg	multiple doses, once daily, steady state, patients	5.06 µM
CO[C@H]1/C=C\C=C(/C)C(=O)NC2=CC(=O)C(NCCN(C)C)=C(C[C@@H](C)C[C@H](OC)[C@H](O)[C@@H](C)/C=C(\C)[C@@H]1OC(N)=O)C2=O	human	intravenous	12 mg/m²	patients, infusion	196 ng/mL
CS(=O)(=O)CCNCc1ccc(-c2ccc3ncnc(Nc4ccc(OCc5cccc(F)c5)c(Cl)c4)c3c2)o1	human	oral	750 mg	multiple doses, twice daily, steady state, patients	2110 ng/mL
CC(C)n1cc(C#N)c2cc(-n3cc(C(=O)O)cn3)ccc21	human	oral	50 mg	single dose, fasted, healthy volunteers	1440 ng/mL
CO[C@H]1CC[C@H](N2C(=O)CNc3ncc(-c4ccc(C(C)(C)O)nc4)nc32)CC1	human	oral	60 mg	patients	319 ng/mL
Nc1cc(C(F)(F)F)c(-c2cc(N3CCOCC3)nc(N3CCOCC3)n2)cn1	human	oral	50 mg/day	patients	595 ng/mL
COCCOc1cnc2ccn([C@H](C)c3nnc4c(F)cc(-c5cnn(C)c5)cn34)c(=O)c2c1	human	oral	100 mg	multiple doses, once daily, patients	2300 ng/mL
CCc1nc2c(C)cc(N3CCN(CC(=O)N4CC(O)C4)CC3)cn2c1N(C)c1nc(-c2ccc(F)cc2)c(C#N)s1	human	oral	300 mg	fed, healthy volunteers	3300 ng/mL
N#CN1C[C@H](n2nc(-c3ccc(Oc4ccc(Cl)cn4)cc3)c(C(N)=O)c2N)CCC12CC2	human	oral	600 mg	single dose, fasted	1120 ng/mL
CCOc1ccc(Cc2cc([C@@H]3S[C@H](CO)[C@@H](O)[C@H](O)[C@H]3O)c(OC)cc2C)cc1	male human	oral	5 mg	single dose, fasted, healthy volunteers	208 ng/mL
CCn1c(=O)c(-c2cc(NC(=O)Nc3ccccc3)c(F)cc2Br)cc2cnc(NC)cc21	human	oral	50 mg	single dose, patients	339 ng/mL
CO[C@@H]1[C@H](OC(=O)N2CC(CCN3CCOCC3)C2)CC[C@]2(CO2)[C@H]1[C@@]1(C)O[C@@H]1CC=C(C)C	human	subcutaneous	0.6 mg	single dose, healthy volunteers	2.28 ng/mL
CCCCC[C@H](O)CC[C@@H]1[C@H]2Cc3cccc(OCC(=O)O)c3C[C@H]2C[C@H]1O	human	inhaled	18 µg	single dose, healthy volunteers	0.43 ng/mL
Cn1cc(-c2ccc(S(=O)(=O)[C@@H]3C[C@@H](C(=O)NC4(C#N)CC4)N(C(=O)C4(C(F)(F)F)CC4)C3)c(C(F)(F)F)c2)cn1	human	oral	1 mg	single dose, fasted, healthy volunteers	4.51 ng/mL
